Screens deposited in PubChem by The Scripps Research Institute Molecular Screening Center.
Sampled rows, rich in hits. Any-hit rate of the full collection: about 3.4%.
M1 antag = human CHRM1 antagonism; CHO-K1 hM1, Fluo-8 calcium fluorescence, ACh EC80 antagonist; actives 1.3% (n = 360,000); inhibition, % at 3 µM; P11229;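 active means percent inhibition above its own plate's cutoff, namely the mean of that plate's compound wells plus 3 SD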;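 further: peak over basal fluorescence ratio during 140 s after agonist addition; 0% = ACh EC80 plus DMSO and 100% = DMSO alone without agonist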
Target sequence (P11229 whole entry, looked up): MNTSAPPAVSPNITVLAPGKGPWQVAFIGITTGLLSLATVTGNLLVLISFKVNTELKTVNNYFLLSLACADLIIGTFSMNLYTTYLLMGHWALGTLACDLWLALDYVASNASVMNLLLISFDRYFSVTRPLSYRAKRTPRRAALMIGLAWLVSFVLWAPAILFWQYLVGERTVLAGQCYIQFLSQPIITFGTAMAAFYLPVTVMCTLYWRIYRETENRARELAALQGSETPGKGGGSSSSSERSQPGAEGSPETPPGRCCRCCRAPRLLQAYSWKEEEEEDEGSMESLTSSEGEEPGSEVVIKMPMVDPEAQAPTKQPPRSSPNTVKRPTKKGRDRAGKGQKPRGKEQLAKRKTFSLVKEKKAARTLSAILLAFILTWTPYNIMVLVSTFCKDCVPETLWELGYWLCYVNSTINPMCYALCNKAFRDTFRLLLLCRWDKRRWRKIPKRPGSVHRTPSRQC
TAAR1 ag = agonists of human TAAR1; CHO RD-HGA16 TAAR1, Fluo-8 calcium fluorescence; vehicle wells 0%, saturating PEA agonist 100%; Q96RJ0; actives 0.99% (n = 360,000); activation, % at 3 µM;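 active means activation above the mean activation of all test compounds in the run plus 3 SD, cut at about 38% in these data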
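test system = CHO RD-HGA16 cells carrying human TAAR1 plus Gα16 | schedule = 17-24 h seeding, 75 min 37 °C dye, 30 min RT | compound dosing = 3 µM single concentration | control set = DMSO and PEA EC100 | replicates = n 1 | signal = Fluo-8 fluorescence, 5 s baseline then 140 s kinetic read | measure = percent activation vs PEA EC100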
TAAR1 antagonist = antagonists of human TAAR1; Q96RJ0; CHO RD-HGA16 TAAR1, Fluo-8 calcium fluorescence, antagonist; inhibition, % at 3 µM; actives 1.5% (n = 360,000); AID 624466;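 active means inhibition above a per-plate cutoff, the mean inhibition of test compounds on that plate plus 3 SD, cut at about 49% in these data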;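 further: 0% = DMSO plus EC80 beta-PEA response and 100% = DMSO alone without agonist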
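Material: RD-HGA16 CHO cells with stable hTAAR1 and Gα16; Dosing: single nominal final test compound concentration of 3 µM; Schedule: seeding 17-24 h prior, 75-min 37 °C, 30-min RT dye loading; Detection: kinetic Fluo-8 calcium fluorescence measurement; Measure: % inhibition from peak post-agonist over basal fluorescence ratio; Benchmarks: vehicle and agonist controls.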
M1 PAM = human CHRM1 positive allosteric modulation. actives 0.088% (n = 360,000). CHO-K1 hM1, Fluo-8 calcium fluorescence, ACh EC20; 0% = ACh EC20, 100% = maximal ACh. activation, % at 3 µM; in the data active means activation above about 19%, passing the limit was not always enough
M1 ag = activates human CHRM1 receptor; actives 0.33% (n = 360,000); AID 588814; CHO-K1 hM1, Fluo-8 calcium fluorescence, agonist mode; 0% DMSO, 100% acetylcholine EC100; P11229; activation, % at 3 µM;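 active means activation above the run's mean compound activation plus 3 SD, cut at about 16% in these data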;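 further: peak over basal fluorescence ratio within a 140 s kinetic read after compound addition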
TAAR1 ag confirm = confirmation of human TAAR1 agonists; shares compounds with TAAR1 ag; CHO RD-HGA16 TAAR1, Fluo-8 calcium fluorescence; scaled: DMSO 0%, maximal phenethylamine 100%; activation, % at 3 µM; actives 82% (n = 2,400); AID 651783;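 active means activation above a cutoff set at the run's mean compound activation plus 3 SD, cut at about 39% in these data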
Ga16 ag counter = nonselective agonism, TAAR1 counter-screen. shares compounds with TAAR1 ag. CHO-Ga16 parental, Fluo-8 calcium fluorescence; normalized to maximal ATP response, DMSO zero. activation, % at 3 µM. actives 50% (n = 2,400);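 active means activation above the run cutoff, the mean activation over all tested wells plus 3 SD, cut at about 12% in these data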;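 further: 0% = DMSO wells and 100% = maximal ATP response on the peak over basal ratio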
TAAR1 desens = TAAR1 response desensitization, agonist counter-screen | shares compounds with TAAR1 ag | actives 46% (n = 2,400) | inhibition, % at 3 µM | CHO RD-HGA16 hTAAR1, Fluo-8 calcium, beta-PEA response inhibition;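 active means inhibition above the run cutoff, the mean inhibition of all test compounds plus 3 SD, cut at about 49% in these data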;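 further: beta-PEA stimulus applied at its EC80; loss of beta-PEA calcium signal after compound pretreatment read as receptor desensitization; 0% = DMSO with beta-PEA at EC80 and 100% = DMSO alone without agonist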
Ga16 antag count = counter-screen for TAAR1 agonists: nonselective Ga16 antagonists; shares compounds with TAAR1 ag; CHO-Ga16 ATP-induced calcium, Fluo-8 fluorescence; inhibition, % at 3 µM; actives 39% (n = 2,400);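 active means inhibition above the plate's mean compound inhibition plus 3 SD, computed per plate, cut at about 22% in these data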;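 further: 0% = EC80 ATP with DMSO and 100% = DMSO wells without ATP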
* = called active by the depositor; / = no result shown.

SMILES	M1 antag	TAAR1 ag	TAAR1 antagonist	M1 PAM	M1 ag	TAAR1 ag confirm	Ga16 ag counter	TAAR1 desens	Ga16 antag count
Cc1cc(N(C)C)nc(Nc2ccccc2)n1	-6	92*	87*	2	-8	108*	1	99*	1
CC(C)(C)n1nnnc1C(CCc1ccccc1)N1CCN(C/C=C/c2ccccc2)CC1 (stereo unspecified)	-12	3	-7	-13	-3	/	/	/	/
Cn1c(CN2CCCC2)nc2cc(NS(=O)(=O)c3ccc(Cl)cc3)ccc21	-1	69*	8	0	0	93*	30*	22	8
C[C@H](CO)N1C[C@H](C)[C@H](CN(C)C(=O)Nc2ccc3c(c2)OCO3)OCc2cnnn2CCCC1=O	/	0	-19	/	/	/	/	/	/
COc1cccc(-c2cnc(C(O)c3ccc(C(C)(C)C)cc3)[nH]2)c1 (stereo unspecified)	-12	/	/	5	-3	/	/	/	/
O=C(NCc1ccccc1)[C@H]1CCCN1C(=O)[C@H]1CCCN1C(=O)c1cccc(F)c1	/	1	-7	/	/	/	/	/	/
C=CC[C@@H](CC(=O)N[C@@H](CO)Cc1ccccc1)C(=O)N[C@H](COC(=O)[C@@H](CC=C)CC(=O)OC(C)(C)C)Cc1c[nH]c2ccccc12	2	4	39	-8	-5	/	/	/	/
Cc1cc(N/N=C/c2ccccc2O)nc(N2CCOCC2)n1	-5	43*	42	-2	-5	66*	2	82*	17
c1ccc(CCNc2c3c(nc4ncnn24)CCC3)cc1	11	62*	9	-6	2	90*	7	38	6
O=C1/C(=C\c2ccc(Br)o2)Cc2ccccc21	-15	50*	32	4	-9	7	10	-12	-1
CC(C)Cc1ccc(C(C)C(=O)Nc2ccc(O)cc2)cc1 (stereo unspecified)	50*	119*	93*	-15	54*	108*	71*	101*	82*
CN(C)S(=O)(=O)N1CCC(Oc2ccc(C(=O)NC3CCOC(C)(C)C3)cc2)CC1 (stereo unspecified)	-18	3	-2	10	0	/	/	/	/
COc1cc(C(c2nnnn2C2CCCC2)N2CCc3ccccc3C2)ccc1O (stereo unspecified)	-13	85*	100*	14	-2	91*	0	97*	7
CN(N=Cc1ccc(N(C)C)cc1)C(=O)c1ccccc1N	/	0	0	/	/	/	/	/	/
O=C(CNS(=O)(=O)c1ccc(F)c(Cl)c1)NCCc1ccccc1	1	45*	-26	0	-5	65*	8	13	-1
NC(Cc1ccc(Cl)cc1)c1csc(NC(=O)NCCc2ccccc2)n1 (stereo unspecified)	4	75*	68*	4	7	60*	30*	63*	51*
CC1(C)CC(=O)C(C(=O)/C=C/NCCc2ccccc2)C(=O)C1	-5	87*	92*	5	-3	109*	3	93*	0
O=C(C(=O)N1CCc2ccccc2C1)c1cn(CC(=O)N2CCCCC2)c2ccccc12	-8	80*	70*	7	-8	102*	2	86*	12
